Screening data deposited in PubChem BioAssay by several laboratories.
A selection: hits, their analogues and other compounds. The true share with any hit is near 4.1%.
hERG protect = hERG rescue from dofetilide block, primary screen, cell-based, CHO-hERG, FluxOR thallium flux, dofetilide IC70 | 310,000 compounds, 0.51% hits | AID 1511, 2009 | dofetilide IC70 present | Voltage-gated inwardly rectifying potassium channel KCNH2 (Homo sapiens), Q12809 | activation (rescue from dofetilide block), less the hit threshold, % at 10 µM;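 active = activation above the mean of controls blocked by dofetilide plus 5 SD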;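 note: thallium influx through hERG after potassium depolarization seen as dye fluorescence rise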
KCNK3 inh = human KCNK3 channel inhibitors, primary screen, CHO cells, FluxOR thallium flux, B-score. AID 602410, 2012. B-score at 10 µM. FluxOR fluorescence; active compounds read low. Potassium channel subfamily K member 3 (Homo sapiens), O14649. 340,000 compounds, 0.84% hits;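 active = B-score under library mean minus 4 SD, starting fluorescence ratio at most library mean plus 5 SD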;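 note: more negative B-score means stronger inhibition of thallium flux through KCNK3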
KCNK9 inh = KCNK9 potassium channel inhibitors, primary screen, HEK293 cells, thallium flux; 310,000 compounds, 1.2% hits; Potassium channel subfamily K member 9 (Homo sapiens), Q9NPC2; FluxOR thallium flux fluorescence; active compounds read low; B-score at 10 µM; AID 488922, 2010;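 active = ratio B-score over 3 SD below the library mean, with starting fluorescence within 5 SD of its mean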;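 note: negative B-score means less thallium flux so channel inhibition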
Target sequence (Q9NPC2 whole entry, looked up): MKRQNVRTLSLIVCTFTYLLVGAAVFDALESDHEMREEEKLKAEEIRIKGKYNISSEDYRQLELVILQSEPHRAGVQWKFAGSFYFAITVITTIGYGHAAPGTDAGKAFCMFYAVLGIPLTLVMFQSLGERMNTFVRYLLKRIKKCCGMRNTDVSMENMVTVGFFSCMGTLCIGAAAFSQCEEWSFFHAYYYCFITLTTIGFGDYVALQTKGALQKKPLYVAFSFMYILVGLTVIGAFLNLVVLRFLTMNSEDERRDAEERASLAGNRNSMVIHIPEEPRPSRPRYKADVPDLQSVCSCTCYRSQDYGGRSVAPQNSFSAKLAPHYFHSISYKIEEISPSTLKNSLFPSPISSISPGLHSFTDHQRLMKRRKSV
KCNQ1 block = inhibitors of human KCNQ1 channel, primary screen, cell-based, thallium flux, high-throughput; Potassium voltage-gated channel subfamily KQT member 1 (Homo sapiens), P51787; CHO-K1 KCNQ1, FluxOR thallium flux fluorescence; active compounds read high; B-score at 10 µM; 310,000 compounds, 1.3% hits;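 active = compounds whose thallium flux B-score, printed positive for inhibition, exceeds three library SD while starting fluorescence stays within three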;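 note: channel opened by potassium depolarization with thallium stimulus after 20 min compound exposure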
KCNQ1 act = potentiators or activators of KCNQ1 channel, primary screen, cell-based, thallium flux, high-throughput. CHO-K1 KCNQ1, thallium flux FluxOR fluorescence; active compounds read high. B-score at 10 µM. 310,000 compounds, 0.35% hits. AID 2648, 2010;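 active = fluorescence ratio B-score, a plate-corrected score, at least three library SD, with initial intensity B-score within 5 SD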
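System: CHO-K1 cells stably expressing KCNQ1 / Medium: assay buffer for compound exposure, DMSO matched across wells / Reagent: thallium- and potassium-containing depolarizing buffer / Compound: one concentration, matched DMSO / Incubation: 20 min compound pretreatment at room temperature / Measured by: kinetic FluxOR fluorescence, 10 s baseline plus 110 s post-stimulus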
KCC2 mod = KCC2 cotransporter modulators, thallium flux, primary screen, cell-based, HEK293 KCC2, FluoZin-2 fluorescence, MLSMR; Solute carrier family 12 member 5 (Homo sapiens), Q9H2X9; KCC2 cells, thallium flux FluoZin-2 fluorescence; B-score of Tl+ flux slope (higher = more flux/activation; lower = inhibition) at 10 µM; 190,000 compounds, 2.2% hits;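 active = thallium flux slope and its plate-corrected score both differing from the plate sample mean at a set confidence after two filtering rounds, in either direction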;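 note: slope of fluorescence scaled to starting intensity during 10 to 20 s after thallium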
KCNK9 inh conf = KCNK9 potassium channel inhibitors, confirmation, HEK293 cells, thallium flux, duplicate. FluxOR thallium flux fluorescence. shares compounds with KCNK9 inh. inhibition, % at 10 µM. 4,900 compounds, 43% hits;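 active = thallium signal inhibited by more than 5 SD of the compound-free buffer control wells, on both duplicate plates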;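 note: 0% = assay buffer control wells without compound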
Kir2-1 spec = mouse Kir2.1 channel inhibition, confirmation, selectivity assay for KCNK9 modulator project, cell-based, HEK293, thallium flux | shares compounds with KCNK9 inh | 4,900 compounds, 4% hits | Kir2.1 cells, FluxOR thallium flux fluorescence | inhibition, % at 10 µM | AID 492993, 2010;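 active = thallium signal drop more than 5 SD beyond the mean of the no-compound control wells, seen in both duplicate plates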;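 note: signal is fluorescence rise after thallium addition divided by baseline fluorescence; plate controls were assay buffer only for no effect and full block by chlorpromazine control for full effect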
HEK293 Tl ctr = thallium flux in non-induced HEK293 cells, confirmation, counter-screen for KCNK9 inhibitor project, cell-based, second counter screen, non-induced KCNK9-HEK293 | shares compounds with KCNK9 inh | inhibition, % at 10 µM | 4,900 compounds, 40% hits | FluxOR thallium flux;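 active = thallium signal drop beyond 5 SD of the untreated control mean, on both duplicate plates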;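 note: plate controls were buffer only IC0 wells for no effect and SID17386958 at its maximal inhibitory level for full effect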
The depositor's hits bear a star; i = inactive; . = no result given.

SMILES	hERG protect	KCNK3 inh	KCNK9 inh	KCNQ1 block	KCNQ1 act	KCC2 mod	KCNK9 inh conf	Kir2-1 spec	HEK293 Tl ctr
Cn1c(O)c(C=NCCCCCC(=O)O)c(=O)n(C)c1=O	.	i	.	.	.	.	.	.	.
Cc1ccc(CN2CCCN(Cc3c(C)cc(C)cc3C)S2(=O)=O)cc1	-4	i	i	i	i	.	i	i	i
O=C(CNCc1cccs1)Nc1ccc(OC(F)(F)F)cc1	-5	i	i	i	i	.	.	.	.
Cc1ccc(S(=O)(=O)N(OCc2ccccc2)C(C)C(=O)O)cc1 (stereo not drawn)	-7	i	i	i	i	.	.	.	.
COc1ccc(-c2nn(-c3ccccc3)cc2CNC[C@H]2O[C@@H](n3cnc(C(N)=O)n3)[C@H](O)[C@@H]2O)cc1	.	i	.	.	.	.	.	.	.
COc1ccc(NC(=O)N(C)C[C@H]2Oc3ccc(NC(=O)C4CC4)cc3CC(=O)N([C@@H](C)CO)C[C@@H]2C)cc1	.	i	.	.	.	.	.	.	.
COc1ccc(OC)c(C(=O)CSc2nccc(-c3ccc(Br)cc3)n2)c1	-6	i	-9.4*	i	i	0.46	i	i	28%*
CCOC(=O)c1c(NS(=O)(=O)c2ccc(Br)cc2)sc2c1CCC2	62*	i	i	i	56*	118*	i	i	i
CCOc1ccc(C(=O)NCC(=O)OCC(=O)N(C)CC(=O)Nc2ccccc2CC)cc1OCC	.	i	.	.	.	.	.	.	.
COc1ccc2cc(CN(Cc3ccco3)Cc3nnnn3C3CCCCC3)c(=O)[nH]c2c1	-11	i	i	i	i	0.021	.	.	.
COc1ccc(-c2sc3ccc(N4CCOCC4)cc3c2C#CCCO)cc1	.	i	.	.	.	.	.	.	.
O=C1c2ccccc2C2=Nc3ccccc3SC(c3cccc(F)c3)C12 (stereo not drawn)	-4	i	-15*	i	i	-0.69	56%*	i	56%*
Cc1cccc(OCCNC(=O)c2cccc(Oc3ccc(C(F)(F)F)cc3[N+](=O)[O-])c2)c1	-9	i	i	i	i	-0.14	i	i	i
COc1ccc(NC(=O)Cn2ccc(C(F)(F)F)n2)cc1S(=O)(=O)N1CCOCC1	.	i	.	.	.	.	.	.	.
O=C(NCC(c1ccco1)N1CCN(c2ccc(F)cc2)CC1)C1CCCCC1 (stereo not drawn)	-9	i	-14*	i	i	.	44%*	i	38%*
CCn1c(SCc2cccc(C)c2)nnc1-c1ccccc1	-14	i	i	i	i	-0.86	i	i	i
COC(=O)c1sc(NC(=O)/C=C/c2ccccc2Cl)nc1C	-20	i	i	i	i	0.38	.	.	.
CN(c1ccccc1)S(=O)(=O)c1cccc(NC(=O)CSc2n[nH]c(N)n2)c1	-22	i	i	i	i	0.5	i	i	i
CC(=O)Nc1cccc2ncccc12	-11	i	i	i	i	0.84	.	.	.
C/C(=N\NC(=S)NCc1ccccc1)c1ccc(C(C)(C)C)cc1	-10	i	i	i	i	1.4	i	i	i
CCCCN(C)Cc1cc(=O)oc2cc3c(cc12)CCCC3	-3	i	i	i	i	-0.49	i	i	i
Cc1csc(C(=O)NN)c1N(C)C	-9	i	i	i	i	0.16	.	.	.
O=C(NNC(=O)c1ccccc1F)C1=NN(c2ccccc2)C(=O)CC1	-5	i	i	i	i	.	.	.	.
CCOc1ccccc1C(=O)N1CCN(C(c2ccccc2)c2ccccc2)CC1	-12	i	-8.4*	i	i	.	i	i	26%*
O=C(/C=C/CCc1ccc2c(c1)OCO2)N1CCCCC1	.	i	.	.	.	.	.	.	.
SMILES	hERG protect	KCNK3 inh	KCNK9 inh	KCNQ1 block	KCNQ1 act	KCC2 mod	KCNK9 inh conf	Kir2-1 spec	HEK293 Tl ctr
O=C(Nc1cccc(Cl)c1N1CCCC1)c1ccc([N+](=O)[O-])o1	-5	i	-10*	i	i	-0.33	34%*	i	28%*
CCOC(=O)c1ccc(N2CCCCC2)c(NS(=O)(=O)c2cccc(C(F)(F)F)c2)c1	-6	i	-11*	i	i	1.8	56%*	i	34%*
CC1CCCC(C)N1C(=O)COC(=O)c1c[nH]c2ccccc12 (stereo not drawn)	.	i	.	.	.	.	.	.	.
CCc1nc(C(N)=O)c2[nH]c(=O)n(-c3ccccc3F)c2n1	-9	i	i	i	i	.	.	.	.
CC(=O)Nc1ccc(S(=O)(=O)N2CCC(c3nc4ccc(C)cc4[nH]3)CC2)cc1	-15	i	i	i	i	-1.3	.	.	.
OCC1(Cc2cccc(C(F)(F)F)c2)CCN(Cc2cc(F)cc(F)c2)CC1	-23	i	i	i	i	-0.34	i	i	i
CCOc1ccc(-c2cc(C(=O)NCCCn3ccnc3)c3cc(Br)ccc3n2)cc1	-9	i	i	i	i	.	.	.	.
CN(Cc1ccccc1)C(=O)COc1ccc(Br)cc1Cl	-13	i	-12*	i	i	-2.9	37%*	i	30%*
COc1ccc(CC2(C)OC(c3ccc(Cl)cc3)=NN2C(C)=O)cc1 (stereo not drawn)	-17	i	i	i	i	0.2	i	i	i
Cc1ccsc1CN(C)C(=O)CN1C(=O)NC2(CCCCC2C)C1=O (stereo not drawn)	.	i	.	.	.	.	.	.	.
